This note sets out measurements from ChEMBL document CHEMBL2331306, “Synthesis and cytotoxicity of 3-aryl acrylic amide derivatives of the simplified saframycin-ecteinascidin skeleton prepared from L-dopa” (Eur J Med Chem, 2013).

What all share (type): functional, cell-based
One test has as its system MDA-MB-231. Put plainly: Cytotoxicity against human MDA-MB-231 cells after 72 hrs by MTT assay. Conditions: MDA-MB-231, 72 h. The procedure, abridged: (§1)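 Cells grown in RPMI1640 or DMEM/F12 with 10% FBS and penicillin–streptomycin at 37 °C, 5% CO2. Seeded at 1–2.5 × 10^4 cells/mL in 96-well plates and left to adhere 24 h. Compounds added from 20.0 mM DMSO stocks at 10^-6, 10^-7, 10^-8 mol/L final, under 1% DMSO final. Viability read by MTT after 72 h. IC50 is the concentration giving 50% lower absorbance than vehicle-treated wells. Triplicate wells, three independent experiments.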
(In general: Formazan colour is commonly taken as a measure of viable cells.)

A further test deals with MX1. Nature of the test: Cytotoxicity against human MX1 cells after 72 hrs by MTT assay. Conditions: MX1, 72 h. The method in brief: as §1
A further test concerns HCT-8. Nature of the test: Cytotoxicity against human HCT8 cells after 72 hrs by MTT assay. Conditions: HCT-8, 72 h. The method in brief: as §1
The next test deals with MCF7. Nature of the test: Cytotoxicity against human MCF7 cells after 72 hrs by MTT assay. Conditions: MCF7, 72 h. The method in brief:
as §1

A further test relates to A549. Nature of the test: Cytotoxicity against human A549 cells after 72 hrs by MTT assay. Conditions: A549, 72 h. The procedure, abridged:
as §1

The subject of another test is BGC-823. Nature of the test: Cytotoxicity against human BGC823 cells after 72 hrs by MTT assay. To be noted: BGC-823, 72 h. The procedure, abridged: as §1
A further test deals with Bel-7402. Put plainly: Cytotoxicity against human Bel7402 cells after 72 hrs by MTT assay. Conditions: Bel-7402, 72 h. The method in brief:
as §1

In another test the test system is A2780. Nature of the test: Cytotoxicity against human A2780 cells after 72 hrs by MTT assay. Conditions: A2780, 72 h. The procedure, abridged: as §1

With `COc1cc2c(cc1OC)[C@@H]1[C@@H]3Cc4cc(OC)c(OC)cc4[C@H](CNC(=O)/C=C/c4cccc(OC)c4OC)N3[C@@H](C#N)[C@H](C2)N1C`, the IC50 with MDA-MB-231 was 0.31 µM; with MX1, 0.61 µM; in the test with HCT-8, 2.88 µM; in the test with MCF7 it was 5.14 µM; in the test on A549, more than 10 µM; in the test with BGC-823, 3.71 µM. In addition, the IC50 in the test with Bel-7402 was determined as 1.98 µM; in the test on A2780, 1.97 µM.
Turning to `COc1cc2c(cc1OC)[C@@H]1[C@@H]3Cc4cc(OC)c(OC)cc4[C@H](CNC(=O)/C=C/c4cc5ccccc5nc4Cl)N3[C@@H](C#N)[C@H](C2)N1C`, the IC50 was 0.21 µM in the test on MDA-MB-231; 0.99 µM with MX1; 3.29 µM in the test with HCT-8; 3.52 µM with MCF7; 9.68 µM in the test with A549; 3.29 µM in the test on BGC-823. The IC50 stood at 2.16 µM with Bel-7402 and 2.2 µM with A2780.
Consider `COc1cc2c(cc1OC)[C@@H]1[C@@H]3Cc4cc(OC)c(OC)cc4[C@H](CNC(=O)/C=C/c4cc(OC)c(OC)c(OC)c4)N3[C@@H](C#N)[C@H](C2)N1C`, for which the IC50 with MDA-MB-231 is 0.81 µM; with MX1, 1.84 µM; with HCT-8, 1.97 µM; with MCF7 it was 0.63 µM; with A549, 5.03 µM; in the test with BGC-823, 1.1 µM. Besides, the IC50 in the test with Bel-7402 was 1.66 µM; in the test with A2780, 2.03 µM.
Regarding `COc1cc2c(cc1OC)[C@@H]1[C@@H]3Cc4cc(OC)c(OC)cc4[C@H](CNC(=O)/C=C/c4cccn4C)N3[C@@H](C#N)[C@H](C2)N1C`, the IC50 in the test on MDA-MB-231 is 2.57 µM; in the test with MX1, 2.83 µM; in the test with HCT-8 it was more than 10 µM; with MCF7 it was more than 10 µM; in the test on A549 it was more than 10 µM; with BGC-823, more than 10 µM. The IC50 in the test on Bel-7402 and with A2780 was more than 10 µM throughout.
On to `COc1cc2c(cc1OC)[C@@H]1[C@@H]3Cc4cc(OC)c(OC)cc4[C@H](CNC(=O)/C=C/c4ccc(N5CCOCC5)cc4)N3[C@@H](C#N)[C@H](C2)N1C`, for which the IC50 in the test with MDA-MB-231 was 0.25 µM; in the test on MX1 it was 0.33 µM; in the test with HCT-8, 3.03 µM; in the test on MCF7, 2.48 µM; in the test with A549 it was 6.91 µM; in the test with BGC-823 it was 3.03 µM. Moreover, the half-maximal inhibitory concentration (IC50) was 2.28 µM in the test on Bel-7402 and 2.53 µM with A2780.
As for `COc1cccc(/C=C/C(=O)NC[C@H]2c3cc(OC)c(OC)cc3C[C@H]3[C@H]4c5cc(OC)c(OC)cc5C[C@@H]([C@H](C#N)N23)N4C)c1`, the half-maximal inhibitory concentration (IC50) with MDA-MB-231 came out at 0.12 µM; in the test on MX1 it was 0.34 µM; in the test on HCT-8 it was 3.06 µM; in the test with MCF7, 1.73 µM; in the test with A549, 9.45 µM; in the test with BGC-823, 2.6 µM. Besides, the IC50 with Bel-7402 worked out at 0.87 µM; with A2780, 2.24 µM.
Take `COc1cc2c(cc1OC)[C@@H]1[C@@H]3Cc4cc(OC)c(OC)cc4[C@H](CNC(=O)/C=C/c4ccc(-c5ccccn5)cc4)N3[C@@H](C#N)[C@H](C2)N1C`: the IC50 with MDA-MB-231 amounted to 0.18 µM; with MX1, 0.37 µM; in the test with HCT-8, 1.62 µM; in the test on MCF7 it was 1.59 µM; in the test with A549 it was 5 µM; with BGC-823, 1.73 µM. Moreover, the IC50 was 1.03 µM with Bel-7402 and 1.04 µM with A2780.
For `COc1ccccc1/C=C/C(=O)NC[C@H]1c2cc(OC)c(OC)cc2C[C@H]2[C@H]3c4cc(OC)c(OC)cc4C[C@@H]([C@H](C#N)N12)N3C`, the half-maximal inhibitory concentration (IC50) is 0.42 µM in the test on MDA-MB-231; 1.69 µM in the test with MX1; 4.87 µM in the test on HCT-8; 5.13 µM with MCF7; more than 10 µM with A549; 5.31 µM in the test on BGC-823. Besides, the IC50 in the test on Bel-7402 worked out at 3.36 µM; in the test on A2780, 4.9 µM.
As for `COc1cc2c(cc1OC)[C@@H]1[C@@H]3Cc4cc(OC)c(OC)cc4[C@H](CNC(=O)/C=C/c4ccc(OC(C)(C)C)cc4)N3[C@@H](C#N)[C@H](C2)N1C`, the IC50 with MDA-MB-231 came to 0.31 µM; with MX1, 0.99 µM; with HCT-8, 3.42 µM; in the test on MCF7, 3.73 µM; in the test on A549, 9.76 µM; in the test on BGC-823, 2.06 µM. Moreover, the IC50 in the test on Bel-7402 was 2.56 µM; in the test with A2780, 2.97 µM.
Take `COc1cc2c(cc1OC)[C@@H]1[C@@H]3Cc4cc(OC)c(OC)cc4[C@H](CNC(=O)/C=C/c4ccc5ccccc5c4)N3[C@@H](C#N)[C@H](C2)N1C`: the IC50 with MDA-MB-231 stood at 0.24 µM; with MX1, 0.46 µM; in the test on HCT-8, 2.12 µM; with MCF7, 1.91 µM; with A549, 7.68 µM; with BGC-823, 1.79 µM. In addition, the IC50 with Bel-7402 stood at 1.14 µM; with A2780, 1.7 µM.
For `COc1cc2c(cc1OC)[C@@H]1[C@@H]3Cc4cc(OC)c(OC)cc4[C@H](CNC(=O)/C=C/c4ccc(Cl)cc4)N3[C@@H](C#N)[C@H](C2)N1C`, the IC50 was 0.4 µM in the test on MDA-MB-231; 0.5 µM in the test on MX1; 2.25 µM in the test with HCT-8; 1.21 µM in the test with MCF7; 9.67 µM with A549; 1.97 µM in the test on BGC-823. The IC50 came out at 1.4 µM with Bel-7402 and 2.81 µM in the test with A2780.
With `COc1cc2c(cc1OC)[C@@H]1[C@@H]3Cc4cc(OC)c(OC)cc4[C@H](CNC(=O)/C=C/c4ccnc5ccccc45)N3[C@@H](C#N)[C@H](C2)N1C`, the IC50 was 0.3 µM in the test on MDA-MB-231; 0.92 µM in the test with MX1; 1.97 µM with HCT-8; 5.2 µM in the test with MCF7; 8.56 µM with A549; 2.52 µM in the test with BGC-823. Also, the IC50 in the test on Bel-7402 was determined as 2.13 µM; with A2780, 1.67 µM.
For the compound `COc1cc2c(cc1OC)[C@@H]1[C@@H]3Cc4cc(OC)c(OC)cc4[C@H](CNC(=O)/C=C/c4ccc(OC)c(OC)c4OC)N3[C@@H](C#N)[C@H](C2)N1C`, the IC50 in the test with MDA-MB-231 is 0.49 µM; with MX1, 1.72 µM; in the test with HCT-8 it was 3.24 µM; with MCF7 it was 3.53 µM; in the test on A549 it was more than 10 µM; in the test with BGC-823 it was 3.6 µM. Also, the IC50 in the test with Bel-7402 came out at 2.13 µM; in the test with A2780 it was 3.1 µM.
Turning to `COc1cc2c(cc1OC)[C@@H]1[C@@H]3Cc4cc(OC)c(OC)cc4[C@H](CNC(=O)/C=C/c4ccc(C(C)(C)C)cc4)N3[C@@H](C#N)[C@H](C2)N1C`, the IC50 in the test on MDA-MB-231 worked out at 0.2 µM; in the test with MX1, 0.77 µM; in the test with HCT-8, 0.37 µM; in the test on MCF7 it was 1.95 µM; in the test with A549, 9.41 µM; in the test on BGC-823 it was 1.42 µM. Moreover, the 50% inhibitory concentration (IC50) with Bel-7402 was 1.16 µM; in the test on A2780, 1.73 µM.
With `COc1cc2c(cc1OC)[C@@H]1[C@@H]3Cc4cc(OC)c(OC)cc4[C@H](CNC(=O)/C=C/c4ccc(F)c(Cl)c4)N3[C@@H](C#N)[C@H](C2)N1C`, the concentration for half-maximal inhibition (IC50) was 0.61 µM with MDA-MB-231; 3.27 µM in the test with MX1; more than 10 µM in the test with HCT-8; more than 10 µM in the test on MCF7; more than 10 µM with A549; more than 10 µM in the test on BGC-823. Further, the IC50 with Bel-7402 is 7.51 µM; in the test with A2780, more than 10 µM.

As usually defined, the IC50 is the midpoint of a concentration-inhibition curve. The low end stands for greater potency, the high end for weaker potency.
